A selection: hits, their analogues and other compounds. The true share with any hit is near 3.8%.
hERG protect – hERG (human) protection from proarrhythmic block; CHO-hERG, FluxOR thallium flux, dofetilide IC70 present; activation (rescue from dofetilide block), less the hit threshold, % at 10 µM; 310,000 tested, 0.51% active;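 active means activation above the mean of controls blocked by dofetilide plus 5 SD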;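 further: thallium influx through hERG after potassium depolarization seen as dye fluorescence rise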
Target sequence (Q12809 whole entry, looked up): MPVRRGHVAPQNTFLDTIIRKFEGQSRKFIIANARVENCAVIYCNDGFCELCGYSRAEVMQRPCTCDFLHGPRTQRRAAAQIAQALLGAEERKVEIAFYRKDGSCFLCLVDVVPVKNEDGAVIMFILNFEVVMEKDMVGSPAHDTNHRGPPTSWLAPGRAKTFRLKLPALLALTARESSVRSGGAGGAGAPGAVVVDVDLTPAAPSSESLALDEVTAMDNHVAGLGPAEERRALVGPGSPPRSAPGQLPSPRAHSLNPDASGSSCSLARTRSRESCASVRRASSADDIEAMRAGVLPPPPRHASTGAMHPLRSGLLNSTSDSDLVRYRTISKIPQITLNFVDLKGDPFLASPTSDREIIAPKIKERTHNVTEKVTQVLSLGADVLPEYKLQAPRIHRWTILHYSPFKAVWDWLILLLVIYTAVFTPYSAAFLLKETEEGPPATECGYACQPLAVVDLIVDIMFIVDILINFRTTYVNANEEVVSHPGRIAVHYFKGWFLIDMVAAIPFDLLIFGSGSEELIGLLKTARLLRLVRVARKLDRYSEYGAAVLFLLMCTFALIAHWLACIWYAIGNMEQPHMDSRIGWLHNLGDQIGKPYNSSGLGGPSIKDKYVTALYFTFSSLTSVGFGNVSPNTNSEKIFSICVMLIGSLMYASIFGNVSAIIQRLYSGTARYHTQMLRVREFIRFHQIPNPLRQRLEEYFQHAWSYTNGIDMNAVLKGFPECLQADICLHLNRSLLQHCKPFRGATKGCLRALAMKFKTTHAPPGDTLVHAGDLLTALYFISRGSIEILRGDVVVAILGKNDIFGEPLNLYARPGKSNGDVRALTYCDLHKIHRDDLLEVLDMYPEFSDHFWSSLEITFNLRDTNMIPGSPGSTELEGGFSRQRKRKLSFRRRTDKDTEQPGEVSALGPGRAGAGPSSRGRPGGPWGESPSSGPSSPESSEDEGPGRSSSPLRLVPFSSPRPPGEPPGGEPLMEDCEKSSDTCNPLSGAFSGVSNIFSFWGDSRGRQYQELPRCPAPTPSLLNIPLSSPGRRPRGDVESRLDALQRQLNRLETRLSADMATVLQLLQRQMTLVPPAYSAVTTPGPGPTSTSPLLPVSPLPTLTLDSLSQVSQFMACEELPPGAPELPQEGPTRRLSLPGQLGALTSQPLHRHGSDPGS
KCNK3 inh – human KCNK3 channel inhibition, primary screen. CHO-KCNK3 thallium flux, FluxOR fluorescence; active compounds read low. B-score at 10 µM. 340,000 tested, 0.84% active;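 active means B-score under library mean minus 4 SD, starting fluorescence ratio at most library mean plus 5 SD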;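 further: more negative B-score means stronger inhibition of thallium flux through KCNK3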
KCNQ1 inh – blocks the human KCNQ1 potassium channel; B-score at 10 µM; 310,000 tested, 1.3% active; CHO-K1 KCNQ1, FluxOR thallium flux fluorescence; active compounds read high;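 active means compounds whose thallium flux B-score, printed positive for inhibition, exceeds three library SD while starting fluorescence stays within three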;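 further: channel opened by potassium depolarization with thallium stimulus after 20 min compound exposure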
KCNK9 block – human KCNK9 channel inhibition | Q9NPC2 | HEK293 KCNK9, FluxOR thallium flux fluorescence; active compounds read low | B-score at 10 µM | 310,000 tested, 1.2% active | AID 488922;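 active means ratio B-score over 3 SD below the library mean, with starting fluorescence within 5 SD of its mean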;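 further: negative B-score means less thallium flux so channel inhibition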
KCNQ1 act – human KCNQ1 channel potentiation or activation; P51787; CHO-K1 KCNQ1, thallium flux FluxOR fluorescence; active compounds read high; B-score at 10 µM; 310,000 tested, 0.35% active;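 active means fluorescence ratio B-score, a plate-corrected score, at least three library SD, with initial intensity B-score within 5 SD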
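Doses: Single concentration per compound, DMSO matched to controls | Test system: KCNQ1-transfected CHO-K1 cells | Timing: 90 min dye loading and 20 min compound exposure, both at room temperature | Measured by: Kinetic FluxOR thallium fluorescence, 10-s 1-Hz baseline, 110-s post-stimulus read | Medium: Assay buffer with matched DMSO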
Kir21 block – inhibitors of mouse Kir2.1 inward-rectifier potassium channel. HEK293-Kir2.1, FluxOR thallium flux fluorescence; active compounds read low. B-score at 10 µM. AID 1672. 310,000 tested, 0.85% active. P35561;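 active means fluorescence ratio B-score at or below minus 3 SD of library scores, with starting-brightness B-score within 2 SD, cut at about -4.2 in these data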;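 further: channel flux triggered by added potassium and thallium sulfate stimulus; B-score of peak minus minimum fluorescence over baseline after thallium stimulus; more negative B-score means stronger Kir2.1 block with less thallium influx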
Active calls of the source: *; i = inactive; x = not tested or not shown.

SMILES | hERG protect | KCNK3 inh | KCNQ1 inh | KCNK9 block | KCNQ1 act | Kir21 block
CC(C)N(Cc1ccccc1)C(=O)CN1c2cccc3cccc(c23)S1(=O)=O | x | -9.99* | x | x | x | x
CCOC(=O)/C(C#N)=N/Nc1c(S(=O)(=O)Cc2ccco2)csc1C(=O)OC | -3.7 | i | i | i | i | 0.27
Brc1ccc(-c2noc(CCc3ccccc3)n2)o1 | -9.4 | i | i | i | i | 1.02
CC1(C)C=Cc2c(ccc3c2OC[C@H](c2ccc(O)cc2O)C3)O1 | x | i | x | x | x | x
COc1ccc(-c2noc(C3CCCN(C(=O)c4ccc(C)cc4)C3)n2)cc1 (stereo not drawn) | -5.5 | i | i | i | i | 0.83
COCCN1C(=O)Cc2c1nc(N)c1c(N)nc(N3CCN(c4ccc(F)cc4)CC3)c(C#N)c21 | -14.9 | i | i | i | i | 0.4
CS(=O)(=O)N1CCN(c2ccccc2NC(=O)Cc2ccccc2)CC1 | -11.2 | i | i | i | i | 0.05
Cc1nn2c(C(F)(F)F)cc(-c3ccc(Cl)cc3)nc2c1C(=O)N1CCOCC1 | -18.4 | i | i | i | i | 1.21
COc1ccc(NC(=S)Nc2ccc3snnc3c2)cc1 | -15.1 | i | i | i | i | 2.12
CSc1ccccc1NC(=O)CN(C)Cc1cccc(Cl)c1 | -21.1 | i | i | -7.21* | i | -1.59
CC(C)C(c1nnnn1Cc1ccccc1)N1CCc2ccccc2C1 (stereo not drawn) | -9.1 | i | i | i | i | -0.56
CCOC(=O)C1CCN(CCC(=O)Nc2ccc(Br)cc2)CC1 | -7.7 | i | i | i | i | -1.74
O=C(Nc1ccc(Cl)c(Cl)c1)OCc1cccnc1 | -10.1 | i | i | i | i | 2.85
CN(C(=O)COC(=O)c1cc2ccccc2cc1O)C1CCCCC1 | x | i | x | x | x | x
Cc1ccc(S(=O)(=O)Nc2c(C)[nH]c(=O)[nH]c2=O)cc1C | 5.0* | i | i | i | i | -0.29
O=C(COc1ccccc1Cl)NC(=S)Nc1ccccc1N1CCCC1 | 8.5* | i | i | -13.5* | 7* | -0.6
COc1ccc(NC(=S)NCCC(c2ccccc2)c2ccccc2)c(OC)c1 | -10.9 | i | i | i | 29* | 1.39
COC(=O)CCC(NS(=O)(=O)OCC(Cl)(Cl)Cl)c1ccccc1 (stereo not drawn) | -8.1 | i | i | i | i | -3.47
O=C(COc1ccc([N+](=O)[O-])cc1)NNC(=S)NC(=O)c1ccc(Br)cc1 | -6.4 | i | 7* | i | i | 0.38
Cc1ccc2nc(CCc3nc4ccc(C)cc4[nH]3)[nH]c2c1 | -7.7 | i | i | i | i | -4.36*
Cc1occc1C(=O)/C(C#N)=C/c1ccc(O)c(Br)c1 | -24.6 | i | 11* | i | i | -1.23
CCOC(=O)C1=NN(C(=O)c2cccc(Br)c2)C(O)(C(C)(C)C)C1 (stereo not drawn) | 50.7* | x | i | i | 66* | 1.3
Cc1cccc(C)c1OCC1CNC(=O)O1 (stereo not drawn) | 6.5* | i | i | i | i | -0.44
CC(C)CN(CC(C)C)C(=O)COn1nnc2ccc(S(=O)(=O)N3CCOCC3)cc21 | x | i | x | x | x | x
Cc1ccc2nc(NC(=O)C3CCN(S(=O)(=O)c4cc([N+](=O)[O-])ccc4Cl)CC3)sc2c1 | -7.1 | i | 9* | i | i | 0.4
SMILES | hERG protect | KCNK3 inh | KCNQ1 inh | KCNK9 block | KCNQ1 act | Kir21 block
Cc1ccc(N2C(=O)c3ccc(C(=O)Nc4cccnc4)cc3C2=O)c(C)c1 | 4.7* | i | i | i | i | -0.13
CCN(CC(=O)NC(C)(C)C)C(=O)c1ccc2c(c1)S(=O)(=O)c1ccccc1C2=O | 0.9 | i | i | i | i | 2.23
Clc1ccc(Cn2c(-c3cccnc3Cl)nc3ccccc32)c(Cl)c1 | -17.0 | i | i | i | i | 0.78
CN(C)c1ccc2nc3ccc(=[N+](C)C)cc-3sc2c1 | -1.8 | i | i | i | i | 0.18
CCOc1ccc(NS(=O)(=O)c2ccc(C(=O)NCC(c3ccc(OC)cc3)N3CCOCC3)cc2)cc1 (stereo not drawn) | -11.4 | i | i | i | i | -0.05
O=C(NCCS(=O)(=O)N1CCN(c2ccccc2F)CC1)c1ccc(F)c(F)c1 | -6.7 | i | i | i | i | 1.4
COc1ccc(/C=C(\C#N)C(=O)OCC(=O)Nc2ccc(C(C)(C)C)cc2)cc1 | -14.1 | i | 7* | i | i | 0.41
O=C(NOCc1ccccc1)c1ccc(Cl)cc1Cl | x | i | x | x | x | x
CC(OC(=O)c1cc2c(ccc3ccccc32)oc1=O)c1nc2ccccc2s1 (stereo not drawn) | -32.6 | i | 9* | i | i | 0.19
Cn1cc(CN2CCC(n3nccc3NC(=O)c3ccccc3Cl)CC2)c2ccccc21 | -13.7 | i | i | i | i | 0.03
CC(C)c1nc2sc3c(=O)[nH]c(=S)[nH]c3c2c2c1CCCC2 | -15.1 | i | i | i | i | 0.65
Cc1ccc(-n2c(C)cc(C(=O)COc3c(CO)cc(F)cc3CO)c2C)cc1C | -17.8 | i | i | i | i | -7.68*
Cc1ccc(NC(=S)NCCc2ccccc2)c(C)c1 | -6.6 | i | i | i | i | -5.12*
O=C(NC(=S)Nc1ccccc1N1CCCCC1)c1ccc(F)cc1Cl | 0.3 | i | i | i | 10* | 0.91
Cc1cc(C)c(S(=O)(=O)NCCc2ccccc2)c(C)c1 | -6.3 | i | i | i | i | -10.1*
CCN1/C(=C/c2ccc3cc(C)ccc3[n+]2CC)Sc2cc(C)c(C)cc21 | x | i | x | x | x | x
COc1cc(/C=C2\COC/C(=C\c3ccc(O)c(OC)c3)C2=O)ccc1O | -19.6 | i | i | i | i | -1.16
CCOC(=O)C1CCN(C(=O)C2CCC(=O)N(Cc3cccc(C(F)(F)F)c3)C2)CC1 (stereo not drawn) | -13.4 | i | i | i | i | -0.71
Cc1ccc(C(=O)OCn2ncc(Cl)c(Cl)c2=O)cc1 | -27.6 | i | i | i | 10* | -1.7
Cc1sc2ncn(CC(=O)NCc3ccco3)c(=O)c2c1-c1ccccc1 | -6.9 | i | i | i | i | -0.02
Cc1cc(C(=O)NCc2cc(C)n(C)n2)sc1-c1ccccc1 | -18.7 | i | i | i | i | 0.25
CCN(CC)CCCN(C(=O)c1ccco1)c1nc(-c2ccc(Cl)cc2)cs1 | -18.8 | i | i | i | i | -6.16*
CC(C)(C)c1ccccc1OCCOCCSc1ncccn1 | -9.9 | i | i | -7.5* | i | 0.24
CC(=O)NC(c1ccc(C(C)C)cc1)c1c(O)ccc2ccccc12 (stereo not drawn) | -1.9 | i | i | i | i | -0.5
COc1cc(C(C)=O)ccc1Oc1cc(NN2CCCCC2)c([N+](=O)[O-])cc1[N+](=O)[O-] | -10.2 | i | i | i | i | 0.02

High-throughput results (PubChem)
